This passage reports inhibition in vivo and viability results from ChEMBL document CHEMBL4152257, “Discovery of novel β-carboline/acylhydrazone hybrids as potent antitumor agents and overcome drug resistance” (Eur J Med Chem, 2018).

The subject of one experiment is NCI-H460. Nature of the experiment: Antitumor activity against human H460 cells xenografted in athymic nude Balb/C mouse assessed as tumor growth inhibition at 100 mg/kg, po administered 3 times per week measured on day 18 relative to control. The class given is functional. As to conditions: 432 h, read-out: TGI. In outline: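 Nude mice (5-6 weeks old, female) implanted sc in right flank with 5 × 10^6 H460 cells in HBSS; at 100 mm3 tumours, randomised 6 per group to vehicle, oral 100 mg/kg three times weekly, or ip 30 mg/kg once weekly. Tumour volume by caliper every 2 days as (π/6) × length × width²; body weight recorded; inhibition from tumour weights versus control.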

In a further experiment the test system is NCI/ADR-RES. Nature of the experiment: Induction of apoptosis in human MCF7/ADR cells assessed as viable cells at 10 uM after 48 hrs by annexin V-FITC/PI dual staining based flow cytometry (reference value: 89.8%). It is filed as functional. As to conditions: read-out: Activity.

For `N#Cc1ccc(COc2cccc(/C=N/NC(=O)c3cc4c(cn3)[nH]c3ccccc34)c2)cc1`, in the experiment on NCI-H460, the inhibition in vivo at 100 mg/kg is 17.2%. Also, the viability at 10 µM in the experiment with NCI/ADR-RES turned out to be 70.1%.
